Values after ≈ are worked out from the molar mass of the structure shown.
How the values were obtained:
[1] = test system: Plasma; assay: Prodrug conversion in rat plasma assessed as formation of 1-ethyl-3-[6-fluoro-5-[2-(1-hydroxy-1-methyl-ethyl)pyrimidin-5-yl]-7-[(2R)-tetrahydrofuran-2-yl]-1H-benzimidazol-2-yl]urea at 3 mg/kg, po by LC-MS/MS analysis; format: ADME, organism-based; conditions: in vivo
Outline: (§1)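 Prodrug given orally to rat and dog at 3 mg/kg and to monkey at 30 mg/kg. Plasma parent exposure measured, with oral dosing of the parent at the same nominal dose as comparator.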

[2] = test system: Plasma; assay: Prodrug conversion in dog plasma assessed as formation of 1-ethyl-3-[6-fluoro-5-[2-(1-hydroxy-1-methyl-ethyl)pyrimidin-5-yl]-7-[(2R)-tetrahydrofuran-2-yl]-1H-benzimidazol-2-yl]urea at 3 mg/kg, po by LC-MS/MS analysis; format: ADME, organism-based, Canis lupus familiaris; conditions: in vivo; outline: as §1
[3] = test system: Plasma; assay: Prodrug conversion in monkey plasma assessed as formation of 1-ethyl-3-[6-fluoro-5-[2-(1-hydroxy-1-methyl-ethyl)pyrimidin-5-yl]-7-[(2R)-tetrahydrofuran-2-yl]-1H-benzimidazol-2-yl]urea at 30 mg/kg, po by LC-MS/MS analysis; format: ADME, organism-based, Macaca mulatta; conditions: rhesus monkey, in vivo; outline: as §1
[4] = test system: Liver; assay: Prodrug conversion in rat liver S9 fractions assessed as formation of 1-ethyl-3-[6-fluoro-5-[2-(1-hydroxy-1-methyl-ethyl)pyrimidin-5-yl]-7-[(2R)-tetrahydrofuran-2-yl]-1H-benzimidazol-2-yl]urea by Michaelis-Menten plot analysis; format: ADME, subcellular, Liver S9 fraction
Outline: (§2)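 Prodrug incubated across 1 to 1000 μM in liver and intestinal S9 fractions from rat, dog, monkey and human. Formation of the parent compound was followed to characterize conversion kinetics.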

[5] = test system: Liver; assay: Prodrug conversion in dog liver S9 fractions assessed as formation of 1-ethyl-3-[6-fluoro-5-[2-(1-hydroxy-1-methyl-ethyl)pyrimidin-5-yl]-7-[(2R)-tetrahydrofuran-2-yl]-1H-benzimidazol-2-yl]urea by Michaelis-Menten plot analysis; format: ADME, subcellular, Canis lupus familiaris, Liver S9 fraction; outline: as §2
[6] = Prodrug conversion in monkey liver S9 fractions assessed as formation of 1-ethyl-3-[6-fluoro-5-[2-(1-hydroxy-1-methyl-ethyl)pyrimidin-5-yl]-7-[(2R)-tetrahydrofuran-2-yl]-1H-benzimidazol-2-yl]urea by Michaelis-Menten plot analysis; format: ADME, subcellular, Macaca mulatta, Liver S9 fraction; conditions: rhesus monkey; outline: as §2
[7] = test system: Liver; assay: Prodrug conversion in human liver S9 fractions assessed as formation of 1-ethyl-3-[6-fluoro-5-[2-(1-hydroxy-1-methyl-ethyl)pyrimidin-5-yl]-7-[(2R)-tetrahydrofuran-2-yl]-1H-benzimidazol-2-yl]urea by Michaelis-Menten plot analysis; format: ADME, subcellular, Liver S9 fraction; outline: as §2
[8] = test system: Intestine; assay: Prodrug conversion in rat intestine S9 fractions assessed as formation of 1-ethyl-3-[6-fluoro-5-[2-(1-hydroxy-1-methyl-ethyl)pyrimidin-5-yl]-7-[(2R)-tetrahydrofuran-2-yl]-1H-benzimidazol-2-yl]urea by Michaelis-Menten plot analysis; format: ADME, tissue-based; outline: as §2
[9] = Prodrug conversion in dog intestine S9 fractions assessed as formation of 1-ethyl-3-[6-fluoro-5-[2-(1-hydroxy-1-methyl-ethyl)pyrimidin-5-yl]-7-[(2R)-tetrahydrofuran-2-yl]-1H-benzimidazol-2-yl]urea by Michaelis-Menten plot analysis; format: ADME, tissue-based, Canis lupus familiaris; outline: as §2
[10] = Prodrug conversion in monkey intestine S9 fractions assessed as formation of 1-ethyl-3-[6-fluoro-5-[2-(1-hydroxy-1-methyl-ethyl)pyrimidin-5-yl]-7-[(2R)-tetrahydrofuran-2-yl]-1H-benzimidazol-2-yl]urea by Michaelis-Menten plot analysis; format: ADME, tissue-based, Macaca mulatta; conditions: rhesus monkey; outline: as §2
[11] = Prodrug conversion in human intestine S9 fractions assessed as formation of 1-ethyl-3-[6-fluoro-5-[2-(1-hydroxy-1-methyl-ethyl)pyrimidin-5-yl]-7-[(2R)-tetrahydrofuran-2-yl]-1H-benzimidazol-2-yl]urea by Michaelis-Menten plot analysis; format: ADME, tissue-based; outline: as §2
[12] = test system: Staphylococcus aureus; assay: Antibacterial activity against methicillin-resistant Staphylococcus aureus 509 in po dosed neutropenic CD1 mouse pneumonia model assessed as decrease in bacterial burden in lung administered as bid measured after 24 hrs; format: functional; conditions: for MIC: Staphylococcus aureus, 509, Lung
Outline: (§3)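 Neutropenic female CD-1 mice, 6 per group, infected in the lung with the MRSA isolate. Oral dosing began 3 h after challenge at 7.5, 15 and 30 mg/kg BID. Lungs were taken after 24 h of treatment and bacterial burden counted as CFU. Early-control and vehicle-treated groups served as reference. The levofloxacin comparator was given TID subcutaneously.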

[13] = test system: Staphylococcus aureus; assay: Antibacterial activity against methicillin/levofloxacin-resistant Staphylococcus aureus 156 in po dosed neutropenic CD1 mouse pneumonia model assessed as decrease in bacterial burden in lung administered as bid measured after 24 hrs; format: functional; conditions: for MIC: Staphylococcus aureus, 156, Lung; outline: as §3
[14] = test system: Staphylococcus aureus; assay: Antibacterial activity against methicillin/levofloxacin-resistant Staphylococcus aureus 156 in neutropenic CD1 mouse pneumonia model assessed as decrease in bacterial burden in lung at 30 mg/kg, po bid measured after 24 hrs; format: functional; outline: as §3
[15] = test system: Staphylococcus aureus; assay: Antibacterial activity against methicillin-resistant Staphylococcus aureus 509 in neutropenic CD1 mouse pneumonia model assessed as decrease in bacterial burden in lung at 30 mg/kg, po bid measured after 24 hrs; format: functional; outline: as §3
[16] = test system: Plasma; assay: Prodrug conversion in dog plasma assessed as formation of 1-ethyl-3-[6-fluoro-5-[2-(1-hydroxy-1-methyl-ethyl)pyrimidin-5-yl]-7-[(2R)-tetrahydrofuran-2-yl]-1H-benzimidazol-2-yl]urea at 1 mg/kg, iv measured at 4 hrs by LC-MS/MS analysis; format: ADME, organism-based, Canis lupus familiaris; conditions: in vivo
Outline: (§4)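 Single IV dose, 1 mg/kg nominal, given to rat, dog and monkey. Plasma sampled over time for both prodrug and parent, with the parent exposure expressed as AUC. Dosing the parent itself IV at the same nominal dose served as the comparator.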

[17] = test system: Plasma; assay: Prodrug conversion in monkey plasma assessed as formation of 1-ethyl-3-[6-fluoro-5-[2-(1-hydroxy-1-methyl-ethyl)pyrimidin-5-yl]-7-[(2R)-tetrahydrofuran-2-yl]-1H-benzimidazol-2-yl]urea at 1 mg/kg, iv measured at 4 hrs by LC-MS/MS analysis; format: ADME, organism-based, Macaca mulatta; conditions: rhesus monkey, in vivo; outline: as §4
[18] = Aqueous solubility of the compound at pH 7; format: physicochemical; conditions: buffer
[19] = test system: Staphylococcus aureus; assay: Antibacterial activity against Staphylococcus aureus ATCC 29213; format: functional
[20] = test system: Enterococcus faecalis; assay: Antibacterial activity against Enterococcus faecalis ATCC 29212; format: functional
[21] = test system: Enterococcus faecium; assay: Antibacterial activity against Enterococcus faecium ATCC 49624; format: functional
[22] = test system: Streptococcus pneumoniae; assay: Antibacterial activity against Streptococcus pneumoniae ATCC 10015; format: functional
[23] = target: DNA gyrase (Staphylococcus aureus, UniProt P0A0K8+P20831); assay: Inhibition of Staphylococcus aureus DNA gyrase; format: protein-complex assay
Sequence of DNA gyrase (P0A0K8 whole entry): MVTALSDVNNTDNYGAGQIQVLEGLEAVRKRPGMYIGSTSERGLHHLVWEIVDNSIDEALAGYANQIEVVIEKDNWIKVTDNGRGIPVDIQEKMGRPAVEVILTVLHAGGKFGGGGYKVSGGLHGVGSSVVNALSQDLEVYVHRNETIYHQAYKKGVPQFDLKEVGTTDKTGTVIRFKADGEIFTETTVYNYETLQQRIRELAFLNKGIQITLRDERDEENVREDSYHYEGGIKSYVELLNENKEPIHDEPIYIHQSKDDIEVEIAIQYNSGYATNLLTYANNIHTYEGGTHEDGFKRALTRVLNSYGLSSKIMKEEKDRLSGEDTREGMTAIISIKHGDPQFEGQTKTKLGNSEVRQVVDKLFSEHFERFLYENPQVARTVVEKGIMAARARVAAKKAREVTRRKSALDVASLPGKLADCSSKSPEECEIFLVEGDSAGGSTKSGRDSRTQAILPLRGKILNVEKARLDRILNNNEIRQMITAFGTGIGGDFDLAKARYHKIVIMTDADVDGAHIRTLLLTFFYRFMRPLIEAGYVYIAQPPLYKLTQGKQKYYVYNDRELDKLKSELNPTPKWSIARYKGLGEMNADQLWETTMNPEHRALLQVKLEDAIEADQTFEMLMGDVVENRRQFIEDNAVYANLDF
Sequence of DNA gyrase (P20831 whole entry): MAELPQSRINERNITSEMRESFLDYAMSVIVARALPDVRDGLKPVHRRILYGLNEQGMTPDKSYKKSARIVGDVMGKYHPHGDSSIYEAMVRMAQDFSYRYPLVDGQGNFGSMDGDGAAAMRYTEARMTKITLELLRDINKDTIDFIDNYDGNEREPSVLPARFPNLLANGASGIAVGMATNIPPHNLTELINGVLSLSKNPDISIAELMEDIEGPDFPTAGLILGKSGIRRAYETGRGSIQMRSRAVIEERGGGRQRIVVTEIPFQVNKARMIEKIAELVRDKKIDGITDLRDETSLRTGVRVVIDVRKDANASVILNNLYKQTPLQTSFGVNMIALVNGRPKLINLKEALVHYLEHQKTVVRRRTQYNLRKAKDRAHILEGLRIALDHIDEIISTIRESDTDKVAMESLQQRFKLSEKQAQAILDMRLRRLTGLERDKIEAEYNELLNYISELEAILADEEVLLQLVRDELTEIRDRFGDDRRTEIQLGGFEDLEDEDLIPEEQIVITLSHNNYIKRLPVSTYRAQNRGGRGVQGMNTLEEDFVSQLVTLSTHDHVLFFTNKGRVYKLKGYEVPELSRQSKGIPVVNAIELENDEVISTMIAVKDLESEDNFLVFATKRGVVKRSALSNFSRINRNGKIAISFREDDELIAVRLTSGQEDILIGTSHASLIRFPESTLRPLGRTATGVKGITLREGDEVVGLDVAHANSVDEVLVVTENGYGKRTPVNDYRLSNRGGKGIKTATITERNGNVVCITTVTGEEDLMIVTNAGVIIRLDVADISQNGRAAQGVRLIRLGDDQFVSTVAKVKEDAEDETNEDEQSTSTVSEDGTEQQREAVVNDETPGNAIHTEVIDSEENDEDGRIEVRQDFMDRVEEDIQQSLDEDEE

[24] = target: Topoisomerase IV (Staphylococcus aureus, UniProt P0C1S7+P0C1U9); assay: Inhibition of Staphylococcus aureus DNA topoisomerase 4; format: protein-complex assay
Sequence of Topoisomerase IV (P0C1U9 whole entry): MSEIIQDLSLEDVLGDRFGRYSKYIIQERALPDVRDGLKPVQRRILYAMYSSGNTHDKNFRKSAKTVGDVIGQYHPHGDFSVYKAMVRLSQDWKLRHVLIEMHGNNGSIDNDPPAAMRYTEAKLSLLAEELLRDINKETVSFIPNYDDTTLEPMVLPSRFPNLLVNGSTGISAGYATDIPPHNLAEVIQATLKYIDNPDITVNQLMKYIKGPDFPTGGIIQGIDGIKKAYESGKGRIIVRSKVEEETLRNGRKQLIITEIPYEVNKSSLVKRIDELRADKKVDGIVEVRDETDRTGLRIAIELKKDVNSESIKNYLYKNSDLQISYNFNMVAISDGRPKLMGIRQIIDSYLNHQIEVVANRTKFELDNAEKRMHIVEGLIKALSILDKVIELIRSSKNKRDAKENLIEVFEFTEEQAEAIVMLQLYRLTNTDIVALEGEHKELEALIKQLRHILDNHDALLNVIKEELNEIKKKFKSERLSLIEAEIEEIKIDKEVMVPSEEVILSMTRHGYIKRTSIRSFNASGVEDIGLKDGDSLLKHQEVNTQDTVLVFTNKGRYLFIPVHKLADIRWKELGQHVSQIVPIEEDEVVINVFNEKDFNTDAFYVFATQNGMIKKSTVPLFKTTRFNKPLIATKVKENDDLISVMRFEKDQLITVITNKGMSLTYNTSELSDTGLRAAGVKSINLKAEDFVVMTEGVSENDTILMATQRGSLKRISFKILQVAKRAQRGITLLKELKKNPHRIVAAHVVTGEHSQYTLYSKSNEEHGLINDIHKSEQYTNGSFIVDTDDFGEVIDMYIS
Sequence of Topoisomerase IV (P0C1S7 whole entry): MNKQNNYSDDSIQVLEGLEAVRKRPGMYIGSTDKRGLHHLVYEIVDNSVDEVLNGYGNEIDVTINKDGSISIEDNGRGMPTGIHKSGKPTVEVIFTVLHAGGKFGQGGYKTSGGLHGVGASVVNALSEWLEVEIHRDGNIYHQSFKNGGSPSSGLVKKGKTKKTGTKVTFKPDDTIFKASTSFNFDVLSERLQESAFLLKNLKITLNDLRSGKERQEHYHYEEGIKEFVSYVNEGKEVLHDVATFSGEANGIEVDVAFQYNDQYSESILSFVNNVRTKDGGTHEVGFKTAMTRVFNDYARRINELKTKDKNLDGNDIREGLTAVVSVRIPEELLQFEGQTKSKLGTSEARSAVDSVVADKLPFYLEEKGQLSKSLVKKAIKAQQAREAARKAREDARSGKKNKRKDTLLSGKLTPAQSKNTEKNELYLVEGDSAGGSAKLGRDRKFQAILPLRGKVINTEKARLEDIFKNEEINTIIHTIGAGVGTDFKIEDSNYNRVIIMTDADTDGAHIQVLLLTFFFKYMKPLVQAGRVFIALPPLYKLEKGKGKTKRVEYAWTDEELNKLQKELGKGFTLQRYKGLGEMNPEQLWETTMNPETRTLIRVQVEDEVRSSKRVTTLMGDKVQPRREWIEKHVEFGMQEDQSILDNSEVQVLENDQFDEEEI

[25] = test system: Plasma; assay: Prodrug conversion in rat plasma assessed as formation of 1-ethyl-3-[6-fluoro-5-[2-(1-hydroxy-1-methyl-ethyl)pyrimidin-5-yl]-7-[(2R)-tetrahydrofuran-2-yl]-1H-benzimidazol-2-yl]urea at 1 mg/kg, iv measured at 4 hrs by LC-MS/MS analysis; format: ADME, organism-based; conditions: in vivo; outline: as §4
[26] = test system: MDCK; assay: (§5) Apparent permeability across apical to basolateral side in MDCK cells; format: ADME, cell-based, Canis lupus familiaris; conditions: dog
Outline: (§6)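 Papp measured in wild-type MDCK cells in both apical-to-basolateral and basolateral-to-apical directions; values expressed in units of 1 × 10–6 cm/sec.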

[27] = test system: MDCK; assay: (§7) Apparent permeability across basolateral to apical side in MDCK cells; format: ADME, cell-based, Canis lupus familiaris; conditions: dog; outline: as §6
[28] = test system: Plasma; assay: Drug uptake in rat plasma at 3 mg/kg, po by LC-MS/MS analysis; format: ADME, organism-based; conditions: in vivo; outline: as §1
[29] = test system: Plasma; assay: Drug uptake in dog plasma at 3 mg/kg, po by LC-MS/MS analysis; format: ADME, organism-based, Canis lupus familiaris; conditions: in vivo; outline: as §1
[30] = test system: Plasma; assay: Drug uptake in monkey plasma at 30 mg/kg, po by LC-MS/MS analysis; format: ADME, organism-based, Macaca mulatta; conditions: rhesus monkey, in vivo; outline: as §1
[31] = test system: Plasma; assay: Drug uptake in dog plasma at 1 mg/kg, iv measured at 4 hrs by LC-MS/MS analysis; format: ADME, organism-based, Canis lupus familiaris; conditions: in vivo; outline: as §4
[32] = test system: Plasma; assay: Drug uptake in rat plasma at 1 mg/kg, iv measured at 4 hrs by LC-MS/MS analysis; format: ADME, organism-based; conditions: in vivo; outline: as §4
[33] = test system: Plasma; assay: Drug uptake in monkey plasma at 1 mg/kg, iv measured at 4 hrs by LC-MS/MS analysis; format: ADME, organism-based, Macaca mulatta; conditions: rhesus monkey, in vivo; outline: as §4
[34] = as §5; format: ADME, cell-based, Canis lupus familiaris; conditions: dog; outline: as §6
[35] = as §7; format: ADME, cell-based, Canis lupus familiaris; conditions: dog; outline: as §6

## CCNC(=O)Nc1nc2cc(-c3cnc(C(C)(C)OP(=O)(O)O)nc3)c(F)c([C@H]3CCCO3)c2[nH]1
[1]
  Drug metabolism: metabolite_detected
[2]
  Drug metabolism: metabolite_detected
[3]
  Drug metabolism: metabolite_detected
[4]
  Km: 49.8 µM
  Vmax: 45.5 pmol/min/mg
[5]
  Km: 256 µM
  Vmax: 19.3 pmol/min/mg
[6]
  Km: 122 µM
  Vmax: 25.2 pmol/min/mg
[7]
  Km: 137 µM
  Vmax: 45.8 pmol/min/mg
[8]
  Km: 736 µM
  Vmax: 958 pmol/min/mg
[9]
  Km: 998 µM
  Vmax: 1162 pmol/min/mg
[10]
  Km: 5180 µM
  Vmax: 1974 pmol/min/mg
[11]
  Vmax: > 1000 pmol/min/mg
[12]
  Activity: Dose-dependent effect
[13]
  Activity: Dose-dependent effect
[14]
  Activity: >3 deltalog10CFU
[15]
  Activity: >3 deltalog10CFU
[16]
  Drug metabolism: metabolite_detected
[17]
  Drug metabolism: metabolite_detected
[18]
  solubility: 75 mg/mL (≈ 148000 µM)
[19]
  MIC: 8 µg/mL (≈ 15.7 µM)
[20]
  MIC: 1 µg/mL (≈ 1.97 µM)
[21]
  MIC: 4 µg/mL (≈ 7.87 µM)
[22]
  MIC: 0.25 µg/mL (≈ 0.492 µM)
[23]
  Ki: < 9 nM
[24]
  Ki: 30 nM
[25]
  Drug metabolism: metabolite_detected
[26]
  Papp: impermeable
[27]
  Papp: impermeable

## C[C@H]1COc2c(N3CCN(C)CC3)c(F)cc3c(=O)c(C(=O)O)cn1c23.C[C@H]1COc2c(N3CCN(C)CC3)c(F)cc3c(=O)c(C(=O)O)cn1c23.O [LEVOFLOXACIN]
[12]
  MIC: 0.25 µg/mL
[13]
  MIC: 8 µg/mL

## CCNC(=O)Nc1nc2cc(-c3cnc(C(C)(C)O)nc3)c(F)c([C@H]3CCCO3)c2[nH]1
[12]
  MIC: 0.06 µg/mL (≈ 0.14 µM)
[13]
  MIC: 0.06 µg/mL (≈ 0.14 µM)
[28]
  Drug uptake: Active
[29]
  Drug uptake: Active
[30]
  Drug uptake: Active
[31]
  Drug uptake: Active
[32]
  Drug uptake: Active
[33]
  Drug uptake: Active
[19]
  MIC: 0.016 µg/mL (≈ 0.0373 µM)
[20]
  MIC: 0.016 µg/mL (≈ 0.0373 µM)
[21]
  MIC: 0.063 µg/mL (≈ 0.147 µM)
[22]
  MIC: ≤ 0.008 µg/mL
[23]
  Ki: < 9 nM
[24]
  Ki: 12 nM
[34]
  Papp A→B: 9.5 ×10⁻⁶ cm/s
[35]
  Papp B→A: 16.3 ×10⁻⁶ cm/s
